Read-outs that look alike come from different tables or passages of the source.
Columns and labels:
MCF7 cells = experiment: MTS assay of cell proliferation, MCF7; type: cell-based, human; details: for IC50: Homo sapiens; for decrease of EC50 due to HNL/BLM combination: MCF7, combination with honokiol (10 μM)
In short: (§1)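 Cells grown in DMEM with 10% FBS at 37 °C and 5% CO2. Plated at 5 × 10^3 per well, grown 24 h, then exposed 24 or 72 h to test compound alone or in pairs: 10 μM bleomycin-type or 250 μM alkylating agent added to the lignan, or 10 μM lignan added to either. DMSO 0.2% final; vehicle controls. MTS/PMS for 4 h; A492; cell-free background. Triplicate; IC50 fit, 95% CI.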

[1] = tested on: human cancer cell lines A549, MCF7, PANC-1, UACC903; experiment: MTS assay of cell proliferation, cell lines not specified; type: cell-based; details: combination with honokiol, cell line not specified
In short: as §1

A549 cells = experiment: MTS assay of cell proliferation, A549; type: cell-based, human; details: for IC50: Homo sapiens
In short: as §1

PANC1 cells = experiment: MTS assay of cell proliferation, PANC1; type: cell-based, human; details: for IC50: Homo sapiens
In short: as §1

UACC903 cells = experiment: MTS assay of cell proliferation, UACC903; type: cell-based, human; details: for IC50: Homo sapiens; for decrease of EC50 due to HNL/BLM combination: UACC903, combination with honokiol (10 μM)
In short: as §1

GM12878 cells = experiment: MTS assay of cell proliferation, GM12878; type: cell-based, human; details: for IC50: Homo sapiens
In short: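 Lymphoblasts grown in RPMI 1640 with 15% FBS at 37 °C and 5% CO2. Plated at 5 × 10^3 per well, grown 24 h, then exposed 24 or 72 h to test compound alone or with 10 μM lignan inhibitor added. DMSO 0.2% final; vehicle controls. MTS/PMS in PBS pH 7.2 for 4 h at 37 °C; A492; cell-free background. Triplicate; normalized absorbance fitted for IC50 with 95% CI.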

pol β = details: linear mixed-mode inhibition mechanism; cited from earlier work
[2] = PANC1, combination with honokiol (10 μM)

## Cn1nnc2c(C(N)=O)ncn2c1=O [TMZ, temozolomide]
MCF7 cells; MCF7, 24 h, read-out: −log(IC50) (95% CI), MCF7, 24 h, tested compound alone (converted)
  IC50: 501 µM
MCF7 cells; MCF7, 72 h, read-out: −log(IC50) (95% CI), MCF7, 72 h, tested compound alone (converted)
  IC50: 200 µM
[1]
  decrease of EC50 due to HNL/TMZ combination: up to three-fold
[1]; listed as temozolomide
  decrease of EC50 due to HNL/TMZ combination: three-fold
A549 cells; A549, 24 h, read-out: −log(IC50) (95% CI), A549, 24 h, tested compound alone (converted)
  IC50: 398 µM
A549 cells; A549, 72 h, read-out: −log(IC50) (95% CI), A549, 72 h, tested compound alone (converted)
  IC50: 251 µM
PANC1 cells; PANC-1, 24 h, read-out: −log(IC50) (95% CI), PANC1, 24 h, tested compound alone (converted)
  IC50: 316 µM
PANC1 cells; PANC-1, 72 h, read-out: −log(IC50) (95% CI), PANC1, 72 h, tested compound alone (converted)
  IC50: 158 µM
PANC1 cells; [2]
  decrease of EC50 due to HNL/TMZ combination: up to three-fold
UACC903 cells; UACC-903, 24 h, read-out: −log(IC50) (95% CI), UACC903, 24 h, tested compound alone (converted)
  IC50: 631 µM
UACC903 cells; UACC-903, 72 h, read-out: −log(IC50) (95% CI), UACC903, 72 h, tested compound alone (converted)
  IC50: 316 µM
GM12878 cells; 24 h, read-out: −log(IC50) (95% CI), GM12878, 24 h, tested compound alone (converted)
  IC50: < 1000 µM
GM12878 cells; 72 h, read-out: −log(IC50) (95% CI), GM12878, 72 h, tested compound alone (converted)
  IC50: 316 µM

## C=C(C)[C@@H]1CC[C@]2(C)[C@H](CC=C3[C@@H]4C[C@@](C)(C(=O)O)CC[C@]4(C)CC[C@]32C)[C@@]1(C)CCC(=O)O [koetjapic acid]
Pol β
  Ki: low micromolar range

## bleomycin [BLM]
MCF7 cells; MCF7, 24 h, supplemented with 10 μM HNL
  −log(IC50) (95% CI): 6.0 (5.7, 6.2)
MCF7 cells; MCF7, 24 h, tested compound alone
  −log(IC50) (95% CI): 4.9 (4.8, 5.0)
MCF7 cells; MCF7, 72 h, supplemented with 10 μM HNL
  −log(IC50) (95% CI): 6.3 (6.1, 6.6)
MCF7 cells; MCF7, 72 h, tested compound alone
  −log(IC50) (95% CI): 5.3 (5.2, 5.4)
MCF7 cells
  decrease of EC50 due to HNL/BLM combination: up to 10 fold
MCF7 cells; listed as bleomycin
  decrease of EC50 due to HNL/BLM combination: 10 fold
A549 cells; A549, 24 h, supplemented with 10 μM HNL
  −log(IC50) (95% CI): 5.30 (5.18, 5.43)
A549 cells; A549, 24 h, tested compound alone
  −log(IC50) (95% CI): 4.8 (4.7, 5.0)
A549 cells; A549, 72 h, supplemented with 10 μM HNL
  −log(IC50) (95% CI): 5.6 (5.5, 5.7)
A549 cells; A549, 72 h, tested compound alone
  −log(IC50) (95% CI): 5.2 (5.0, 5.3)
PANC1 cells; PANC1, 24 h, supplemented with 10 μM HNL
  −log(IC50) (95% CI): 5.9 (5.7, 6.2)
PANC1 cells; PANC1, 24 h, tested compound alone
  −log(IC50) (95% CI): 4.9 (4.7, 5.1)
PANC1 cells; PANC1, 72 h, supplemented with 10 μM HNL
  −log(IC50) (95% CI): 6.09 (5.9, 6.3)
PANC1 cells; PANC1, 72 h, tested compound alone
  −log(IC50) (95% CI): 5.2 (5.0, 5.3)
PANC1 cells; [2]
  decrease of EC50 due to HNL/BLM combination: up to 10 fold
PANC1 cells; PANC1, combination with honokiol (10 μM), listed as bleomycin
  decrease of EC50 due to HNL/BLM combination: 10 fold
UACC903 cells; UACC903, 24 h, supplemented with 10 μM HNL
  −log(IC50) (95% CI): 5.5 (5.4, 5.7)
UACC903 cells; UACC903, 24 h, tested compound alone
  −log(IC50) (95% CI): 4.9 (4.7, 5.0)
UACC903 cells; UACC903, 72 h, supplemented with 10 μM HNL
  −log(IC50) (95% CI): 6.3 (6.0, 6.5)
UACC903 cells; UACC903, 72 h, tested compound alone
  −log(IC50) (95% CI): 5.22 (5.1, 5.4)
UACC903 cells
  decrease of EC50 due to HNL/BLM combination: up to 10 fold
UACC903 cells; listed as bleomycin
  decrease of EC50 due to HNL/BLM combination: 10 fold
GM12878 cells; GM12878, 24 h, supplemented with 10 μM HNL
  −log(IC50) (95% CI): 4.2 (4.0, 4.3)
GM12878 cells; GM12878, 24 h, tested compound alone
  −log(IC50) (95% CI): 4.1 (3.91, 4.3)
GM12878 cells; GM12878, 72 h, supplemented with 10 μM HNL
  −log(IC50) (95% CI): 4.20 (4.0, 4.4)
GM12878 cells; GM12878, 72 h, tested compound alone
  −log(IC50) (95% CI): 4.1 (4.0, 4.3)

Source: paper PMC5665024 (Chemical research in toxicology, 2017)
